The results in this text go back to ChEMBL document CHEMBL1770136, “A class of novel N-isoquinoline-3-carbonyl-L-amino acid benzylesters: synthesis, anti-tumor evaluation and 3D QSAR analysis” (Eur J Med Chem, 2011).

One data set deals with HL-60. Briefly: Antiproliferative activity against human HL60 cells after 48 hrs by MTT assay. The format is functional, cell-based. As to conditions: HL-60, 48 h. The essentials: (§1)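 MTT assay in 96-well cultures; HL-60 or HeLa cells at 1×10^4/ml in RPMI-1640 with 10% FCS, penicillin and streptomycin, 37 °C, 5% CO2. After 24 h, medium renewed with compound (final 1 mM to 1 nM) for 48 h, then renewed again for 4 h. Residue dissolved in DMSO, absorbance read; inhibition = (C−T)/C, IC50 computed.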

In another data set the test system is HeLa. Nature of the data set: Antiproliferative activity against human HeLa cells after 48 hrs by MTT assay. The format is functional, cell-based. The essentials:
as §1

Data set [1] concerns CCRF S-180. Briefly: Antitumor activity against mouse S180 cells xenografted in ICR mouse assessed as tumor growth inhibition at 100 umol/kg/day, ip qd for 7 days measured 24 hrs after last dose relative to control. The format is functional. The settings on record: CCRF S-180, ip. The essentials: (§2)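 Male ICR mice, 10–12 weeks old. S180 cells from serially passaged ascites; 1×10^7 viable cells in 0.2 ml saline injected subcutaneously at right oxter. Dosing began 24 h later, 10 per group. Daily i.p. dose of 100 µmol/kg in 0.2 ml saline for 7 days; saline and i.p. cytarabine as controls. Tumors excised and weighed 24 h after last dose; inhibition calculated versus saline group.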

Data set [2] in a line: Apparent permeability from apical to basolateral side of human Caco2 cells up to 120 mins by HPLC analysis. The format is ADME, cell-based. As to conditions: Caco-2. In a few lines:
(§3)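 Caco-2 monolayers on polycarbonate transwell filters, TEER about 700 Ω cm², rechecked after each test. Compounds in HBSS at final 4 mM on the donor side, 37 °C. Receiver side sampled at 30, 60, 90 and 120 min and measured by HPLC. Papp = dQ/dt·1/(A·C0), area 1 cm²; n = 4.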

Data set [3] is described as follows: Apparent permeability from basolateral to apical side of human Caco2 cells up to 120 mins by HPLC analysis. The format is ADME, cell-based. The settings on record: Caco-2. The essentials: as §3
The subject of data set [4] is CCRF S-180. Briefly: Antitumor activity against mouse S180 cells xenografted in ICR mouse assessed as decrease of tumor weight at 1 umol/kg, po qd for 7 days measured 24 hrs after last dose. The format is functional. In a few lines:
(§4)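 S180 solid tumors started as 1×10^7 ascites-derived cells s.c. in male ICR mice, 10–12 weeks old. From 24 h, oral doses of 1, 10 or 100 µmol/kg/day in 0.2 ml saline for 7 days; oral saline negative control, i.p. cytarabine 100 µmol/kg positive control. Tumors weighed 24 h after last dose; n = 12 per table footnote.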

Data set [5] deals with CCRF S-180. Briefly: Antitumor activity against mouse S180 cells xenografted in ICR mouse assessed as decrease of tumor weight at 10 umol/kg, po qd for 7 days measured 24 hrs after last dose. The format is functional. The essentials: as §4
Data set [6] concerns CCRF S-180. Briefly: Antitumor activity against mouse S180 cells xenografted in ICR mouse assessed as decrease of tumor weight at 100 umol/kg, po qd for 7 days measured 24 hrs after last dose. The format is functional. The essentials: as §4
Data set [7] concerns Mus musculus. Briefly: Neurotoxicity in ICR mouse assessed as neurotoxic behavior at 15 to 540 mg/kg, po after 7 days. The format is toxicity, organism-based. More on the design: dose 15-540 mg/kg, route oral. The settings on record: in vivo, 168 h. The essentials:
(§5)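 Healthy mice were given the compound orally at 15, 90 and 540 mg/kg and observed for 7 days for neurotoxic signs (tremor, twitch, jumping, tetanus, supination) and for deaths. Organs were examined by necropsy on day 7.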

Data set [8] has as its system Mus musculus. Briefly: Acute toxicity in ICR mouse assessed as changes in organs at 15 to 540 mg/kg, po after 7 days by necropsy analysis. The format is organism-based. As to conditions: in vivo, 168 h. More on the design: dose 15-540 mg/kg, route oral. In a few lines:
as §5

A short description of data set [9]: Acute toxicity in po dosed ICR mouse assessed as changes in organs after 7 days by necropsy analysis. The format is organism-based. As to conditions: in vivo. The essentials:
as §5

Data set [10] can be described thus: Acute toxicity in ICR mouse assessed as mouse survival at 540 mg/kg, po. The format is organism-based. More on the design: dose 540 mg/kg, route oral. The settings on record: in vivo, read-out: Activity. The essentials: as §5
Data set [11] concerns CCRF S-180. Briefly: Antitumor activity against mouse S180 cells xenografted in ICR mouse assessed as decrease of tumor weight at 100 umol/kg, ip qd for 7 days measured 24 hrs after last dose. The format is functional. The essentials: as §2

In the case of `O=C(O)c1cc2ccccc2cn1`, the IC50 with HL-60 is 949 nM; with HeLa, 1320 nM. The inhibition in vivo at 100 µmol/kg with CCRF S-180 [1] worked out at 11.5%. Besides, the Papp A→B at 2 h in data set [2] was determined as 9.47 ×10⁻⁶ cm/s. For the same compound, the Papp B→A at 2 h in [3] is 9.28 ×10⁻⁶ cm/s.

Take `C[C@H](NC(=O)c1cc2ccccc2cn1)C(=O)OCc1ccccc1`: the IC50 in the data set with HL-60 was 84.8 nM; in the data set with HeLa, 154 nM. Also, in the data set on CCRF S-180 [1], the inhibition in vivo at 100 µmol/kg amounted to 40.6%.

For `CC(C)[C@H](NC(=O)c1cc2ccccc2cn1)C(=O)OCc1ccccc1`, the IC50 in the data set on HL-60 turned out to be 78.9 nM; in the data set on HeLa it was 118 nM. The inhibition in vivo at 100 µmol/kg in the data set with CCRF S-180 [1] is 29.7%.

For the compound `CC[C@@H](C)[C@H](NC(=O)c1cc2ccccc2cn1)C(=O)OCc1ccccc1`, the IC50 in the data set on HL-60 was found to be 96.3 nM; in the data set on HeLa, 185 nM. Besides, the inhibition in vivo at 100 µmol/kg in the data set on CCRF S-180 [1] came out at 20.9%.

`O=C(N[C@@H](Cc1c[nH]c2ccccc12)C(=O)OCc1ccccc1)c1cc2ccccc2cn1`: the IC50 in the data set on HL-60 is 66.1 nM; in the data set with HeLa, 396 nM. The inhibition in vivo at 100 µmol/kg in the data set on CCRF S-180 [1] is 36.9%.

`O=C(N[C@@H](CO)C(=O)OCc1ccccc1)c1cc2ccccc2cn1`: the IC50 came out at 70.4 nM in the data set with HL-60 and 135 nM with HeLa. Further, the inhibition in vivo at 100 µmol/kg in the data set with CCRF S-180 [1] stood at 40.4%.

In the case of `O=C(N[C@@H](Cc1ccc(O)cc1)C(=O)OCc1ccccc1)c1cc2ccccc2cn1`, the IC50 amounted to 99.9 nM in the data set with HL-60 and 508 nM in the data set with HeLa. The inhibition in vivo at 100 µmol/kg in the data set with CCRF S-180 [1] is 28%.

On to `O=C(OCc1ccccc1)[C@@H]1CCCN1C(=O)c1cc2ccccc2cn1`, for which the IC50 turned out to be 53.4 nM in the data set on HL-60 and 87.7 nM in the data set with HeLa. Besides, the inhibition in vivo at 100 µmol/kg in the data set on CCRF S-180 [1] was found to be 44.5%. Moreover, the Activity with CCRF S-180 [4] worked out at 1.661 g; with CCRF S-180 [5] it was 1.243 g; in the data set on CCRF S-180 [6], 1.021 g.

Turning to `NC(=O)CC[C@H](NC(=O)c1cc2ccccc2cn1)C(=O)OCc1ccccc1`, the IC50 in the data set with HL-60 came out at 44.5 nM; in the data set with HeLa, 181 nM. In addition, in the data set on CCRF S-180 [1], the inhibition in vivo at 100 µmol/kg was found to be 11.9%.

On to `O=C(N[C@@H](Cc1c[nH]cn1)C(=O)OCc1ccccc1)c1cc2ccccc2cn1`, for which the IC50 in the data set on HL-60 was 87.6 nM; in the data set with HeLa, 263 nM. Further, the inhibition in vivo at 100 µmol/kg in the data set with CCRF S-180 [1] was 24.3%.

For the compound `NCCCC[C@H](NC(=O)c1cc2ccccc2cn1)C(=O)OCc1ccccc1`, the figures for the IC50 in the data set on HL-60 and in the data set on HeLa were 68.2 nM and 196 nM, respectively. Besides, the inhibition in vivo at 100 µmol/kg with CCRF S-180 [1] is 17.1%.

As for `O=C(C[C@H](NC(=O)c1cc2ccccc2cn1)C(=O)OCc1ccccc1)OCc1ccccc1`, the IC50 with HL-60 was 74 nM; in the data set on HeLa, 411 nM. Further, the inhibition in vivo at 100 µmol/kg in the data set with CCRF S-180 [1] worked out at 37.5%.

`O=C(CC[C@H](NC(=O)c1cc2ccccc2cn1)C(=O)OCc1ccccc1)OCc1ccccc1`: the IC50 in the data set on HL-60 amounted to 83.6 nM; in the data set on HeLa, 214 nM. Moreover, the inhibition in vivo at 100 µmol/kg in the data set with CCRF S-180 [1] came out at 25.2%.

`O=C(N[C@@H](Cc1ccccc1)C(=O)OCc1ccccc1)c1cc2ccccc2cn1`: the figures for the IC50 in the data set with HL-60 and in the data set with HeLa were 91.8 nM and 151 nM, respectively. Further, the inhibition in vivo at 100 µmol/kg in the data set on CCRF S-180 [1] was 30.1%.

As for `C[C@H](O)[C@H](NC(=O)c1cc2ccccc2cn1)C(=O)OCc1ccccc1`, the IC50 in the data set with HL-60 turned out to be 62.2 nM; with HeLa, 98.7 nM. The inhibition in vivo at 100 µmol/kg with CCRF S-180 [1] came to 54.4%. Also, the Activity in the data set on CCRF S-180 [4] is 1.315 g; with CCRF S-180 [5], 1.184 g; in the data set with CCRF S-180 [6], 0.802 g; in the data set on Mus musculus [7], “Non-toxic”; in the data set on Mus musculus [8], “Non-toxic”. Further, in [2], the Papp A→B at 2 h stood at 18.6 ×10⁻⁶ cm/s. In addition, the Papp B→A at 2 h in data set [3] stood at 7.05 ×10⁻⁶ cm/s. For the same compound, the LD50 at 168 h in data set [9] was over 540 mg/kg. Also, the survival in data set [10] was 100%.

As for `CSCC[C@H](NC(=O)c1cc2ccccc2cn1)C(=O)OCc1ccccc1`, the IC50 with HL-60 came out at 44.9 nM; in the data set with HeLa, 309 nM. Also, in the data set with CCRF S-180 [1], the inhibition in vivo at 100 µmol/kg was found to be 39.6%.

In the case of `O=C(CNC(=O)c1cc2ccccc2cn1)OCc1ccccc1`, the IC50 in the data set on HL-60 came out at 57.4 nM; with HeLa, 195 nM. Moreover, in the data set on CCRF S-180 [1], the inhibition in vivo at 100 µmol/kg amounted to 16.1%.

In the case of `CC(C)C[C@H](NC(=O)c1cc2ccccc2cn1)C(=O)OCc1ccccc1`, the IC50 in the data set on HL-60 was 72.8 nM; in the data set on HeLa it was 111 nM. For the same compound, the inhibition in vivo at 100 µmol/kg in the data set with CCRF S-180 [1] turned out to be 47.1%. Further, the Activity with CCRF S-180 [4] is recorded as 1.298 g; in the data set on CCRF S-180 [5] it was 1.011 g; with CCRF S-180 [6], 0.938 g; in the data set with Mus musculus [7] it was “Non-toxic”; in the data set with Mus musculus [8], “Non-toxic”. In [2], the apical-to-basolateral permeability (Papp A→B) at 2 h stood at 17.2 ×10⁻⁶ cm/s. The Papp B→A at 2 h in data set [3] was 7.12 ×10⁻⁶ cm/s. In addition, the LD50 at 168 h in [9] is over 540 mg/kg. Also, the survival in data set [10] amounted to 100%.

`NC(=O)C[C@H](NC(=O)c1cc2ccccc2cn1)C(=O)OCc1ccccc1`: the figures for the IC50 in the data set on HL-60 and in the data set with HeLa were 86.9 nM and 216 nM, respectively. Besides, the inhibition in vivo at 100 µmol/kg with CCRF S-180 [1] amounted to 36.7%.

With `Nc1ccn([C@@H]2O[C@H](CO)[C@@H](O)[C@@H]2O)c(=O)n1` [CYTARABINE], the inhibition in vivo at 100 µmol/kg with CCRF S-180 [1] stood at 54.8%. The Activity with CCRF S-180 [11] stood at 0.814 g.
